In BindingDB's records for doi:10.1021/np070447m (2008):

Tests used:
[1] = target: Casein kinase II subunit alpha (Homo sapiens, UniProt P68400); assay: Inhibition of recombinant CK2alpha1
Outline: (§1)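 Purified recombinant kinase, 50 µL reaction. 1 µM [γ-33P]-ATP with substrate; compound added in 10% DMSO. Tested over several concentrations; IC50 in g/mL.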

[2] = target: Vascular endothelial growth factor receptor 3 (Homo sapiens, UniProt P35916); assay: Inhibition of recombinant VEGFR3; outline: as §1
[3] = target: T1, Serine/threonine-protein kinase PLK4 (Homo sapiens, UniProt O00444); assay: Inhibition of recombinant SAK
T1 sequence (O00444 whole entry): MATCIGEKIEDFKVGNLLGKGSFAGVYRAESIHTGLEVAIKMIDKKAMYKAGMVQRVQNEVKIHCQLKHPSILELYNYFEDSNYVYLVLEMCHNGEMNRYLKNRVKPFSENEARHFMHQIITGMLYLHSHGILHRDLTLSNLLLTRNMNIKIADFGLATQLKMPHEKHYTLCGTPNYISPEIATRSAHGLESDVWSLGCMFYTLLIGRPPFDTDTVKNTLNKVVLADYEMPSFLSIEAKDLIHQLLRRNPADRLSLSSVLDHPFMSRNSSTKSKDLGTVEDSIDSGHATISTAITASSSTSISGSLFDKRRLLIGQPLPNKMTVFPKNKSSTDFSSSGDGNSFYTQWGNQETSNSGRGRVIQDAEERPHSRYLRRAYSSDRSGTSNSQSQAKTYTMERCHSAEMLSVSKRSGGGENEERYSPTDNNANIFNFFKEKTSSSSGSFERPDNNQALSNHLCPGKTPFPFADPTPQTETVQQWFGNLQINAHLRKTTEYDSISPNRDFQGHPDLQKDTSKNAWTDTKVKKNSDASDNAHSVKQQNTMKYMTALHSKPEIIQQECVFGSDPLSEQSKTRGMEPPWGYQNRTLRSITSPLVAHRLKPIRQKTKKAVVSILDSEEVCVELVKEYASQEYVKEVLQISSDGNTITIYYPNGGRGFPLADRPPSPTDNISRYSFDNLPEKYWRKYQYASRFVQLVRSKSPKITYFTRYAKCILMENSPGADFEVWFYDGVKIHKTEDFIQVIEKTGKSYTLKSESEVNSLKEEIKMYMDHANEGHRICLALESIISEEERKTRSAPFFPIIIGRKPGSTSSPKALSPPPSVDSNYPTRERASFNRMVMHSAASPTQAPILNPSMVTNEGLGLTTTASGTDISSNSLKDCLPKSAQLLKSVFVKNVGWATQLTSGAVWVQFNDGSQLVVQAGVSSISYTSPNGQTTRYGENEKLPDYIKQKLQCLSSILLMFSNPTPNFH

[4] = target: T2, Receptor-type tyrosine-protein kinase FLT3 (Homo sapiens, UniProt P36888); assay: Inhibition of recombinant FLT3; outline: as §1
T2 sequence (P36888 whole entry): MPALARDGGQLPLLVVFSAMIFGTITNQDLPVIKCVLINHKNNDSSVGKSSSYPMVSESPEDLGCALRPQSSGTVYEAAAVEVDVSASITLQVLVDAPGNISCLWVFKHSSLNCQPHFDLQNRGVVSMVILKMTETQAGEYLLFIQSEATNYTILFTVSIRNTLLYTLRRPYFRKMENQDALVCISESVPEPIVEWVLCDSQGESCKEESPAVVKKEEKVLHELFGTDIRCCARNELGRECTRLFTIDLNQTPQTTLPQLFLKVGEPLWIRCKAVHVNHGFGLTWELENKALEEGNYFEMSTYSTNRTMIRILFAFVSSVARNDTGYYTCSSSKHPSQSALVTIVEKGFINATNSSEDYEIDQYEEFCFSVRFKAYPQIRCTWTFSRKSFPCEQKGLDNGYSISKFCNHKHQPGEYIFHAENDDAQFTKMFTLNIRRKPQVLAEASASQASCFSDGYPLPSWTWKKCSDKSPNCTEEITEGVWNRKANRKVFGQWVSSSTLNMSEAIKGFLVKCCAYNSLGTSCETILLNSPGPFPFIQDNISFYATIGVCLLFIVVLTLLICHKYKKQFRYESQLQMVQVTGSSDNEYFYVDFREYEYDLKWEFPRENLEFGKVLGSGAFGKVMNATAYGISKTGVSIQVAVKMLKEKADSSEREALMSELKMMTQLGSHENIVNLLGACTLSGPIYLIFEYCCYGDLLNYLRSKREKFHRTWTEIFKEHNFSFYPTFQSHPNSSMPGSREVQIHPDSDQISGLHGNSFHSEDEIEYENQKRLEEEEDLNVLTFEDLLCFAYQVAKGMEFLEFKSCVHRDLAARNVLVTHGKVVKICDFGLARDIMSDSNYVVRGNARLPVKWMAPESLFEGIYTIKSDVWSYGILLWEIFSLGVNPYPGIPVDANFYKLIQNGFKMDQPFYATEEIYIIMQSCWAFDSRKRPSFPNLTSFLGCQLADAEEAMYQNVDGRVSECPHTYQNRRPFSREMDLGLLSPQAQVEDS

[5] = target: T3, NUAK family SNF1-like kinase 1 (Homo sapiens, UniProt O60285); assay: Inhibition of recombinant ARK5
T3 sequence (O60285 whole entry): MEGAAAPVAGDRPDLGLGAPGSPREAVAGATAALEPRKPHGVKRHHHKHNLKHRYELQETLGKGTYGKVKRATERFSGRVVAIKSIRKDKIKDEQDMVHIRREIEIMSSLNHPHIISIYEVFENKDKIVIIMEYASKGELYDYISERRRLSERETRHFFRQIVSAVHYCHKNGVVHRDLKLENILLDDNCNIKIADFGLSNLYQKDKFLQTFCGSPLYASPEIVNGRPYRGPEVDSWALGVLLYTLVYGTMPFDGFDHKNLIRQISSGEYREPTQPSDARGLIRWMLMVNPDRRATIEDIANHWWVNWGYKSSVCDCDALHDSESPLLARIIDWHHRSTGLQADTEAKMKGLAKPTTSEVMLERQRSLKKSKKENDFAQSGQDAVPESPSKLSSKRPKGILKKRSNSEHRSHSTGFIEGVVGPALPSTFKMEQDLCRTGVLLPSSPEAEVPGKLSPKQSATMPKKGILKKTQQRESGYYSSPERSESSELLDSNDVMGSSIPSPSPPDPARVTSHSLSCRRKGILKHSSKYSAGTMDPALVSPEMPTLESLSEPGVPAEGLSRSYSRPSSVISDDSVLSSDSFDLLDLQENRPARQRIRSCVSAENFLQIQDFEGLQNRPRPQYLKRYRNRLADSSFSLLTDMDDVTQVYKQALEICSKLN

[6] = target: Vascular endothelial growth factor receptor 2 (Homo sapiens, UniProt P35968); assay: Inhibition of recombinant VEGFR2; outline: as §1
Vascular endothelial growth factor receptor 2, sequence (P35968 whole entry): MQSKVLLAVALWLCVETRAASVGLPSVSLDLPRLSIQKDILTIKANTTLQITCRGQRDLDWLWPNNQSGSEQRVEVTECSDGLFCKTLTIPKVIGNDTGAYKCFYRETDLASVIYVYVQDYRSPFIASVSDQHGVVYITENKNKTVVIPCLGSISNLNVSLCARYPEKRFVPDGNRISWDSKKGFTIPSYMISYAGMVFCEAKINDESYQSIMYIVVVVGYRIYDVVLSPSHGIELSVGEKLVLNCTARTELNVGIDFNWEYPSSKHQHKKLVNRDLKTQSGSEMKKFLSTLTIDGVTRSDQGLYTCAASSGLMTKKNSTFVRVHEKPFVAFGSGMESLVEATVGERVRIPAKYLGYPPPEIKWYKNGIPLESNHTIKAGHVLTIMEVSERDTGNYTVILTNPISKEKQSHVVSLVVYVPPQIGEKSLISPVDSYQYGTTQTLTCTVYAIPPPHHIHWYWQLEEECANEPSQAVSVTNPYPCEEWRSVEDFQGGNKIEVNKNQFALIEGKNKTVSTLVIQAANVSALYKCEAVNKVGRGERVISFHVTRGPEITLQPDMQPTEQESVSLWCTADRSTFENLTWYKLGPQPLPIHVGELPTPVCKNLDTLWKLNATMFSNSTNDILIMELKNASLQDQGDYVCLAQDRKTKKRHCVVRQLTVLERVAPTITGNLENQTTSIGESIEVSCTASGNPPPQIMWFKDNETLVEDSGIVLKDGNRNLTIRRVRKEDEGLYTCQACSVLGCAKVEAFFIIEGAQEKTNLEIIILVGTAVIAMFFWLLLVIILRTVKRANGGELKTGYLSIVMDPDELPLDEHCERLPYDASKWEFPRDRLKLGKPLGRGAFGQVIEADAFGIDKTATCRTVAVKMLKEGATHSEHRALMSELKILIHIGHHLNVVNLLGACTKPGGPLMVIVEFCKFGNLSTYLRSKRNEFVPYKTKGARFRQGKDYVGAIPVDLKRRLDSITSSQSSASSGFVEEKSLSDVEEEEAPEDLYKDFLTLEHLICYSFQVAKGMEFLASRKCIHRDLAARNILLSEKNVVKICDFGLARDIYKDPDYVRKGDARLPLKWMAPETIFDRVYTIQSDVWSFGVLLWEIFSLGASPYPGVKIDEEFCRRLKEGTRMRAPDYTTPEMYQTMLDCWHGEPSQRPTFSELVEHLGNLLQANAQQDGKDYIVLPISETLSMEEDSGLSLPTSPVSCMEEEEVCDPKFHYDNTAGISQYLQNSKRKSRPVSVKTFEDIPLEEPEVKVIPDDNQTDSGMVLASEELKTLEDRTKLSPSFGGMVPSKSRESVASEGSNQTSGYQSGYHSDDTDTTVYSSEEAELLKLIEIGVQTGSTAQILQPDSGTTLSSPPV

[7] = target: Insulin-like growth factor 1 receptor (Homo sapiens, UniProt P08069); assay: Inhibition of recombinant IGF1R; outline: as §1
[8] = target: Focal adhesion kinase 1 (Homo sapiens, UniProt Q05397); assay: Inhibition of recombinant FAK
[9] = target: RAC-alpha serine/threonine-protein kinase (Homo sapiens, UniProt P31749); assay: Inhibition of recombinant AKT1; outline: as §1
RAC-alpha serine/threonine-protein kinase, sequence (P31749 whole entry): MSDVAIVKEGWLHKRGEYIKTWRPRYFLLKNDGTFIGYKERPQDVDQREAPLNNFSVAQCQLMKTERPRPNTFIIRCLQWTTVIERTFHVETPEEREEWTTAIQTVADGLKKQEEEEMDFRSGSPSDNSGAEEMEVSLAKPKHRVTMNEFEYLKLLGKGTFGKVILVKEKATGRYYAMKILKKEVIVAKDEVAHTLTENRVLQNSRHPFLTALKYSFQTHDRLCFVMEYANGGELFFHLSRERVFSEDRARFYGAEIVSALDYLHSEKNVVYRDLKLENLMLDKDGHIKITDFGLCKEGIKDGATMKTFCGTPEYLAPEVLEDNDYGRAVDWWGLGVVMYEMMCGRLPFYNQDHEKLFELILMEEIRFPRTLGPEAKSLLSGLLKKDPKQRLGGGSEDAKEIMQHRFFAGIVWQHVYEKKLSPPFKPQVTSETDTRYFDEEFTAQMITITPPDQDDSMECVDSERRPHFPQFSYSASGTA

[10] = target: T4, Ephrin type-B receptor 4 (Homo sapiens, UniProt P54760); assay: Inhibition of recombinant EPHB4; outline: as §1
T4 sequence (P54760 whole entry): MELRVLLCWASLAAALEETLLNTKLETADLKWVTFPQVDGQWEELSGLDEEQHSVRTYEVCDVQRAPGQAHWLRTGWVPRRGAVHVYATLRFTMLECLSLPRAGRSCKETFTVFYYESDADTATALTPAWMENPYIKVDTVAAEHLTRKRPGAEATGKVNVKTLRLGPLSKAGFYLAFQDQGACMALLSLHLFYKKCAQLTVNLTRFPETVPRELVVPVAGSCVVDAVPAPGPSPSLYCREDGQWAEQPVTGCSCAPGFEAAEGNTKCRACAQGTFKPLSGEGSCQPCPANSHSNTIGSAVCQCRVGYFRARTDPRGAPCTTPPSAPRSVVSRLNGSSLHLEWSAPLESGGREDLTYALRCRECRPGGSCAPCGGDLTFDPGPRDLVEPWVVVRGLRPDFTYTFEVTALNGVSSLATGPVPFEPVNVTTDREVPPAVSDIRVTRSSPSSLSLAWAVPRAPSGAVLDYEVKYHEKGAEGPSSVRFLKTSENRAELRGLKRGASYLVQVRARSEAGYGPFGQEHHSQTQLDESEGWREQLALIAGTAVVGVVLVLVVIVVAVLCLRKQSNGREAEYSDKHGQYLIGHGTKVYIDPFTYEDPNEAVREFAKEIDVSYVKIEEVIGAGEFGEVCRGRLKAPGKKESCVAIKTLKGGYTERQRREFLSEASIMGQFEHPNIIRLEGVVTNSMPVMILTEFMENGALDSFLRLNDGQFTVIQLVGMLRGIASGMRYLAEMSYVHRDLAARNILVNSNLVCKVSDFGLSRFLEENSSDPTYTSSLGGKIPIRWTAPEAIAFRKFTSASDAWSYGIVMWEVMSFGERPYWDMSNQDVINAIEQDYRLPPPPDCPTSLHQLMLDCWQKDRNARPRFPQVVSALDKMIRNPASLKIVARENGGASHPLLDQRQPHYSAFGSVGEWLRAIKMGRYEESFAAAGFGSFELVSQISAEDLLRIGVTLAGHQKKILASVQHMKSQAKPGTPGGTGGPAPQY

[11] = target: Platelet-derived growth factor receptor beta (Homo sapiens, UniProt P09619); assay: Inhibition of recombinant PDGFRbeta
[12] = target: Serine/threonine-protein kinase PLK1 (Homo sapiens, UniProt P53350); assay: Inhibition of recombinant PLK1
Serine/threonine-protein kinase PLK1, sequence (P53350 whole entry): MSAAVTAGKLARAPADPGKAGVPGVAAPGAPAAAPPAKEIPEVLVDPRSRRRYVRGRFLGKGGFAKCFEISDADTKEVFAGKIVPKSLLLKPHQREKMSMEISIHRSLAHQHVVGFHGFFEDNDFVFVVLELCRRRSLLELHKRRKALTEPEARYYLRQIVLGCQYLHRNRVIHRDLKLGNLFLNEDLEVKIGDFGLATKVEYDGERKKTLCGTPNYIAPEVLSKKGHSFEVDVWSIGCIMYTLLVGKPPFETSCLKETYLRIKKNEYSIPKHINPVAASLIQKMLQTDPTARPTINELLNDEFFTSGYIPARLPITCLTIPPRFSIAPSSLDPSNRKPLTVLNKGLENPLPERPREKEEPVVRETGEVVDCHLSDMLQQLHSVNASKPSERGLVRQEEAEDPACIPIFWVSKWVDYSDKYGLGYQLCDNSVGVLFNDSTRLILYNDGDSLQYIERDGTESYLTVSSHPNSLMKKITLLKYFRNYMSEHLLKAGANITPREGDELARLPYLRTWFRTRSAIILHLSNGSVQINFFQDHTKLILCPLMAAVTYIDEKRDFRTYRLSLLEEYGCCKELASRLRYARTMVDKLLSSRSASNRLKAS

[13] = target: Cyclin-dependent kinase 4/G1/S-specific cyclin-D1 (Homo sapiens, UniProt P11802); assay: Inhibition of recombinant CDK4/CycD1
[14] = target: Receptor tyrosine-protein kinase erbB-2 (Homo sapiens, UniProt P04626); assay: Inhibition of recombinant ERBB2
Receptor tyrosine-protein kinase erbB-2, sequence (P04626 whole entry): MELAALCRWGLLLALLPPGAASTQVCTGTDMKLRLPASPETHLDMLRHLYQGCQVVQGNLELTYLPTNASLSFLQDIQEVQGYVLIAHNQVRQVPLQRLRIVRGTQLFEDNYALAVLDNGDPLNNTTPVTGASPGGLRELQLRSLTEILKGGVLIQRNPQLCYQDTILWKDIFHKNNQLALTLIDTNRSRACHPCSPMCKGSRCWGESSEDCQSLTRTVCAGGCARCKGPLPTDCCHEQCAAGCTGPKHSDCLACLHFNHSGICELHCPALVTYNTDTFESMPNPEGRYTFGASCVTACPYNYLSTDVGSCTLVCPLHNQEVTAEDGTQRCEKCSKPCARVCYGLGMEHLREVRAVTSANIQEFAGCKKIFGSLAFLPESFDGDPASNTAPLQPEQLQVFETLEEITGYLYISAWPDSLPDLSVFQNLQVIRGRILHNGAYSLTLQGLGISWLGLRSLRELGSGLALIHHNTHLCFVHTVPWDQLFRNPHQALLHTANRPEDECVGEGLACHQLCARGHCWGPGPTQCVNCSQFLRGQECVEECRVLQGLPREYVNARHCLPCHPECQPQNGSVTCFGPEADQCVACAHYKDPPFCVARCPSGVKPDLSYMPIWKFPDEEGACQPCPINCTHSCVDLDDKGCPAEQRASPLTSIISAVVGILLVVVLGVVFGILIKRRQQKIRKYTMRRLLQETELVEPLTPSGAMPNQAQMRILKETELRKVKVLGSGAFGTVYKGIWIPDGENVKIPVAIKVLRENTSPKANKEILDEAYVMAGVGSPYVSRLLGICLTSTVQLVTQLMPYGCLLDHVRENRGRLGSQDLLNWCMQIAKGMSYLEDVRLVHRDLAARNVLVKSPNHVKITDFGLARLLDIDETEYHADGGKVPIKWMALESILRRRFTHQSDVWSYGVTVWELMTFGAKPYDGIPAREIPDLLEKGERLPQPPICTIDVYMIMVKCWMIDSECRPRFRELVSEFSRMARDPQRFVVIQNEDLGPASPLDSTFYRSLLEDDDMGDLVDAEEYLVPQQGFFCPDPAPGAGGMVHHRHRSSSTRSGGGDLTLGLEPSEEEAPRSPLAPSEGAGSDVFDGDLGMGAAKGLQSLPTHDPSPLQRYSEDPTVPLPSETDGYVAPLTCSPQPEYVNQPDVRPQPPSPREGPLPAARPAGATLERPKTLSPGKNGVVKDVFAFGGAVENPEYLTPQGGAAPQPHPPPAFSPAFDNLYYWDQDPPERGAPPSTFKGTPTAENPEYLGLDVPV

[15] = target: Mitogen-activated protein kinase kinase kinase 8 (Homo sapiens, UniProt P41279); assay: Inhibition of recombinant COT
Mitogen-activated protein kinase kinase kinase 8, sequence (P41279 whole entry): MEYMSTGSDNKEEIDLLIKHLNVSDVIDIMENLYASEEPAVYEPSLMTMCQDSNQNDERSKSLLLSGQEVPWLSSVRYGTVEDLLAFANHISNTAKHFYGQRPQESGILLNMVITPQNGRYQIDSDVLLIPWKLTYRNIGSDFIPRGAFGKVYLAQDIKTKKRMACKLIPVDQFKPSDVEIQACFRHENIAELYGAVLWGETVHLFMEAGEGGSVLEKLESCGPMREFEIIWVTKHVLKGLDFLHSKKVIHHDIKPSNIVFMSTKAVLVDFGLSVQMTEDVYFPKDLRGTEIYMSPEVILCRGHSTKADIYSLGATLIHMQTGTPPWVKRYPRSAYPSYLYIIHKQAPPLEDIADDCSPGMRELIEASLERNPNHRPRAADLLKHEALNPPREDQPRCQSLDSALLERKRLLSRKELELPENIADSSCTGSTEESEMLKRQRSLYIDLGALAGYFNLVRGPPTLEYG

[16] = target: Cyclin-dependent kinase 2 (Homo sapiens, UniProt P24941); assay: Inhibition of recombinant CDK2/CycA; outline: as §1
[17] = target: Angiopoietin-1 receptor (Homo sapiens, UniProt Q02763); assay: Inhibition of recombinant TIE2
[18] = target: Aurora kinase B (Homo sapiens, UniProt Q96GD4); assay: Inhibition of recombinant Aurora B; outline: as §1
Aurora kinase B, sequence (Q96GD4 whole entry): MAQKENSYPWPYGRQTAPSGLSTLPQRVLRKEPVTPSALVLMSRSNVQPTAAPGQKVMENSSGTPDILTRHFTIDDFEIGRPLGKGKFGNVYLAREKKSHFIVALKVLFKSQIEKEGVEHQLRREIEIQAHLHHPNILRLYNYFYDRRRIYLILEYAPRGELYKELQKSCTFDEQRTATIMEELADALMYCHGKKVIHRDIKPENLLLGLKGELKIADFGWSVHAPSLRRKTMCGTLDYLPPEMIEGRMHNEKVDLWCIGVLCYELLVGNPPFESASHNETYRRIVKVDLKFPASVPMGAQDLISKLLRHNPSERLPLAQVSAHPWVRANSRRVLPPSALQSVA

[19] = target: T5, Aurora kinase A (Homo sapiens, UniProt O14965); assay: Inhibition of recombinant Aurora A; outline: as §1
T5 sequence (O14965 whole entry): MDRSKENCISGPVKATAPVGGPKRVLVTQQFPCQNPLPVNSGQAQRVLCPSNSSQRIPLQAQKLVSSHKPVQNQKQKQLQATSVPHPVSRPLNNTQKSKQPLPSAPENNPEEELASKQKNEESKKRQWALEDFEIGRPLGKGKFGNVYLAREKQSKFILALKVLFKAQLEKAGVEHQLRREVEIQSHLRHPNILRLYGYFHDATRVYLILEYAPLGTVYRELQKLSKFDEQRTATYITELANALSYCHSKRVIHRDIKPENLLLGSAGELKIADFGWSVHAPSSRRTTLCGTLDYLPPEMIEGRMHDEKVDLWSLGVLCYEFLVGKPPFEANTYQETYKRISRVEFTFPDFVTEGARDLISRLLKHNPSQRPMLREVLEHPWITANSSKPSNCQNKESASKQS

[20] = target: Serine/threonine-protein kinase B-raf (Homo sapiens, UniProt P15056, V600E); assay: Inhibition of recombinant B-RAF-V600E mutant; outline: as §1

Casein kinase II subunit alpha, sequence (P68400 whole entry): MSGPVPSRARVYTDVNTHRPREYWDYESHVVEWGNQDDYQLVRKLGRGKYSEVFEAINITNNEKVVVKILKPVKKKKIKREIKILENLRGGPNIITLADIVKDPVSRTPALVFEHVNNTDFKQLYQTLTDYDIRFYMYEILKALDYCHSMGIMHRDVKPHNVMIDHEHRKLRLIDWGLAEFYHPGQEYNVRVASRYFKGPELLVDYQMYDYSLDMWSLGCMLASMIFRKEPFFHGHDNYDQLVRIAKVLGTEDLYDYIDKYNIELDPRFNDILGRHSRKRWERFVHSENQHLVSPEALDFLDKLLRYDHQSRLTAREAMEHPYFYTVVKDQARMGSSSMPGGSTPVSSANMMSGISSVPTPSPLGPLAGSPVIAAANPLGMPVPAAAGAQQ

IC50 [12] [µM] | IC50 [14] [µM] | Structure (SMILES) | IC50 [1] [µM] | IC50 [4] [µM] | IC50 [5] [µM] | IC50 [9] [µM] | IC50 [16] [µM] | also measured
 |  | COc1cc(O)c2c(=O)oc3cc(O)cc(C)c3c2c1 | > 36.7 |  |  |  |  | 
 |  | COc1cc(O)c2c(=O)oc3c(O)c(O)cc(C)c3c2c1 | > 34.6 | 1.83 | 1.21 |  |  | IC50 [2]: 1.35 µM; IC50 [3]: 2.87 µM; IC50 [6]: 2.22 µM; IC50 [7]: 3.15 µM
> 35.9 | > 35.9 | COc1cc(O)c(C(=O)O)c(C2=C(C)C[C@@H](O)C2=O)c1 [Alternarienonic Acid] | > 35.9 |  |  | > 35.9 | > 35.9 | IC50 [8]: > 35.9 µM; IC50 [10]: > 35.9 µM; IC50 [11]: > 35.9 µM; IC50 [13]: > 35.9 µM; IC50 [15]: > 35.9 µM; IC50 [17]: > 35.9 µM
 |  | Cc1cc(O)cc2oc(=O)c3c(O)cc(OS(=O)(=O)O)cc3c12 [Alternariol 5-O-Sulfate] |  | 0.975 | 2.21 | > 29.5 | 2.48 | IC50 [3]: 1.12 µM; IC50 [18]: 0.65 µM; IC50 [19]: 1.15 µM; IC50 [6]: 2.06 µM; IC50 [20]: 2.18 µM
 |  | Cc1cc(O)cc2oc(=O)c3c(O)cc(O)cc3c12 [CHEBI:64983] |  |  | 3.67 | > 38.7 |  | IC50 [10]: > 38.7 µM; IC50 [11]: 3.44 µM; IC50 [19]: 2.82 µM
> 36.2 | > 36.2 | Cc1cc(O)c(O)cc1-c1cc(O)cc(O)c1C(=O)O [Desmethylaltenusin] | > 36.2 |  |  | > 36.2 | > 36.2 | 

Structure (SMILES) | IC50 [12] [µM] | IC50 [14] [µM] | IC50 [1] [µM] | IC50 [4] [µM] | IC50 [5] [µM] | IC50 [9] [µM] | IC50 [16] [µM] | also measured
O=C1C[C@H](O)[C@@H]2c3c(ccc(O)c31)-c1ccc(O)c3c1[C@@]2(O)CCC3=O [Altertoxin I] | > 28.3 | > 28.3 | > 28.3 | 1.87 |  | > 28.3 | > 28.3 | IC50 [18]: 2.78 µM
